Experimental data as given in ChEMBL document CHEMBL4689842, “EUbOPEN Chemogenomics Library wave 1” (2021).

System: U2OS
Assay: Multiplex assay against U2OS
Assay type: toxicity, cell-based
Conditions: human
Summary of the method: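 Phenotypes for tubulin, mitochondrial mass and membrane permeability are expressed as per cents of healthy-nucleus cells. Cells were stained live at seeding with Hoechst33342, BioTracker Green Microtubule Cytoskeleton Dye, MitoTracker Red and Annexin V Alexa Fluor 680, then imaged after compound addition on a CQ1 microscope at 37°C and 5% CO2. Machine-learning gating in CellPathfinder separated Hoechst high-intensity objects from normal cells, divided normal cells by nuclear state (healthy, pyknosed, fragmented) and divided pyknosed cells into mitotic or apoptotic.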

[1] = 12 h, 1 µM, compound concentration 1 uM, replicate 1
[2] = 12 h, 1 µM, compound concentration 1 uM, replicate 2
[3] = 12 h, 10 µM, compound concentration 10 uM, replicate 1
[4] = 12 h, 10 µM, compound concentration 10 uM, replicate 2
[5] = 24 h, 1 µM, compound concentration 1 uM, replicate 1
[6] = 24 h, 1 µM, compound concentration 1 uM, replicate 2
[7] = 24 h, 10 µM, compound concentration 10 uM, replicate 1
[8] = 24 h, 10 µM, compound concentration 10 uM, replicate 2
[9] = 48 h, 1 µM, compound concentration 1 uM, replicate 1
[10] = 48 h, 1 µM, compound concentration 1 uM, replicate 2
[11] = 48 h, 10 µM, compound concentration 10 uM, replicate 1
[12] = 48 h, 10 µM, compound concentration 10 uM, replicate 2

CC(Cc1ccc(O)c(O)c1)C(C)Cc1ccc(O)c(O)c1 (stereo not drawn) [NORDIHYDROGUAIARETIC ACID]
Population Apoptotic (%) [1]: 64%
Population Fragmented Nuclei (%) [1]: 11%
Population Healthy Nuclei (%) [1]: 75%
Population Hoechst High Intensity Objects (%) [1]: 8%
Population Membrane Permeable-Phenotype (%) [1]: 3%
Population Mitochondria Different-Phenotype (%) [1]: 8%
Population Mitotic Cells (%) [1]: 35%
Population Normal (%) [1]: 91%
Population Pyknosed Nuclei (%) [1]: 12%
Population Tubulin-Different-Phenotype (%) [1]: 10%
Population Apoptotic (%) [2]: 0%
Population Fragmented Nuclei (%) [2]: 3%
Population Healthy Nuclei (%) [2]: 93%
Population Hoechst High Intensity Objects (%) [2]: 15%
Population Membrane Permeable-Phenotype (%) [2]: 0%
Population Mitochondria Different-Phenotype (%) [2]: 1%
Population Mitotic Cells (%) [2]: 100%
Population Normal (%) [2]: 84%
Population Pyknosed Nuclei (%) [2]: 3%
Population Tubulin-Different-Phenotype (%) [2]: 25%
Population Apoptotic (%) [3]: 35%
Population Fragmented Nuclei (%) [3]: 19%
Population Healthy Nuclei (%) [3]: 64%
Population Hoechst High Intensity Objects (%) [3]: 14%
Population Membrane Permeable-Phenotype (%) [3]: 7%
Population Mitochondria Different-Phenotype (%) [3]: 12%
Population Mitotic Cells (%) [3]: 64%
Population Normal (%) [3]: 85%
Population Pyknosed Nuclei (%) [3]: 16%
Population Tubulin-Different-Phenotype (%) [3]: 30%
Population Apoptotic (%) [4]: 0%
Population Fragmented Nuclei (%) [4]: 2%
Population Healthy Nuclei (%) [4]: 91%
Population Hoechst High Intensity Objects (%) [4]: 6%
Population Membrane Permeable-Phenotype (%) [4]: 2%
Population Mitochondria Different-Phenotype (%) [4]: 10%
Population Mitotic Cells (%) [4]: 100%
Population Normal (%) [4]: 93%
Population Pyknosed Nuclei (%) [4]: 5%
Population Tubulin-Different-Phenotype (%) [4]: 38%
Population Apoptotic (%) [5]: 45%
Population Fragmented Nuclei (%) [5]: 12%
Population Healthy Nuclei (%) [5]: 78%
Population Hoechst High Intensity Objects (%) [5]: 7%
Population Membrane Permeable-Phenotype (%) [5]: 4%
Population Mitochondria Different-Phenotype (%) [5]: 7%
Population Mitotic Cells (%) [5]: 54%
Population Normal (%) [5]: 92%
Population Pyknosed Nuclei (%) [5]: 8%
Population Tubulin-Different-Phenotype (%) [5]: 11%
Population Apoptotic (%) [6]: 0%
Population Fragmented Nuclei (%) [6]: 2%
Population Healthy Nuclei (%) [6]: 94%
Population Membrane Permeable-Phenotype (%) [6]: 0%
Population Mitochondria Different-Phenotype (%) [6]: 8%
Population Mitotic Cells (%) [6]: 100%
Population Pyknosed Nuclei (%) [6]: 2%
Population Tubulin-Different-Phenotype (%) [6]: 23%
Population Apoptotic (%) [7]: 61%
Population Fragmented Nuclei (%) [7]: 18%
Population Healthy Nuclei (%) [7]: 68%
Population Hoechst High Intensity Objects (%) [7]: 14%
Population Membrane Permeable-Phenotype (%) [7]: 10%
Population Mitochondria Different-Phenotype (%) [7]: 15%
Population Mitotic Cells (%) [7]: 38%
Population Normal (%) [7]: 85%
Population Pyknosed Nuclei (%) [7]: 12%
Population Tubulin-Different-Phenotype (%) [7]: 59%
Population Apoptotic (%) [8]: 16%
Population Fragmented Nuclei (%) [8]: 2%
Population Healthy Nuclei (%) [8]: 90%
Population Hoechst High Intensity Objects (%) [8]: 5%
Population Membrane Permeable-Phenotype (%) [8]: 1%
Population Mitochondria Different-Phenotype (%) [8]: 9%
Population Mitotic Cells (%) [8]: 83%
Population Normal (%) [8]: 94%
Population Pyknosed Nuclei (%) [8]: 7%
Population Tubulin-Different-Phenotype (%) [8]: 61%
Population Apoptotic (%) [9]: 43%
Population Fragmented Nuclei (%) [9]: 9%
Population Healthy Nuclei (%) [9]: 81%
Population Hoechst High Intensity Objects (%) [9]: 2%
Population Membrane Permeable-Phenotype (%) [9]: 2%
Population Mitochondria Different-Phenotype (%) [9]: 18%
Population Mitotic Cells (%) [9]: 56%
Population Normal (%) [9]: 97%
Population Pyknosed Nuclei (%) [9]: 8%
Population Tubulin-Different-Phenotype (%) [9]: 14%
Population Apoptotic (%) [10]: 20%
Population Fragmented Nuclei (%) [10]: 8%
Population Healthy Nuclei (%) [10]: 86%
Population Hoechst High Intensity Objects (%) [10]: 6%
Population Membrane Permeable-Phenotype (%) [10]: 4%
Population Mitochondria Different-Phenotype (%) [10]: 9%
Population Mitotic Cells (%) [10]: 80%
Population Normal (%) [10]: 93%
Population Pyknosed Nuclei (%) [10]: 5%
Population Tubulin-Different-Phenotype (%) [10]: 30%
Population Apoptotic (%) [11]: 72%
Population Fragmented Nuclei (%) [11]: 15%
Population Healthy Nuclei (%) [11]: 74%
Population Hoechst High Intensity Objects (%) [11]: 9%
Population Membrane Permeable-Phenotype (%) [11]: 6%
Population Mitochondria Different-Phenotype (%) [11]: 18%
Population Mitotic Cells (%) [11]: 27%
Population Normal (%) [11]: 90%
Population Pyknosed Nuclei (%) [11]: 9%
Population Tubulin-Different-Phenotype (%) [11]: 76%
Population Apoptotic (%) [12]: 66%
Population Fragmented Nuclei (%) [12]: 1%
Population Healthy Nuclei (%) [12]: 92%
Population Hoechst High Intensity Objects (%) [12]: 6%
Population Membrane Permeable-Phenotype (%) [12]: 4%
Population Mitochondria Different-Phenotype (%) [12]: 16%
Population Mitotic Cells (%) [12]: 33%
Population Normal (%) [12]: 93%
Population Pyknosed Nuclei (%) [12]: 6%
Population Tubulin-Different-Phenotype (%) [12]: 77%
